Tests used:
Stability of formulation = format: physicochemical; conditions: 10% ethanol-90% saline; analytical HPLC and radio-TLC
[1] = logPo/w by shake flask method; format: physicochemical
5-HT1AR [2] = assay: PET imaging in anesthetized baboon; format: in vivo, baboon (Papio anubis)
In short: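 Two fasted male baboons: ketamine 10 mg/kg im, then 1.5–2.0% isoflurane via endotracheal tube, core temperature held at 37 °C. Saline iv line and arterial line placed. 10 min transmission scan, then 111 ± 18 MBq radiotracer as iv bolus. 3-D emission data collected for 180 min. MRI-coregistered regions of interest, left and right averaged.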

Dopamine3 = Dopamine3 (Homo sapiens, UniProt P35462); assay: NIMH-PDSP binding assay, Dopamine3
BZP Rat Brain Site = assay: NIMH-PDSP binding assay, BZP Rat Brain Site; conditions: read-out: Ki BZP Rat Brain Site
Adrenergic α1A = biological target: T1, Adrenergic α1A (Homo sapiens, UniProt P35348); assay: NIMH-PDSP binding assay, Adrenergic α1A
T1 sequence (P35348 1-466): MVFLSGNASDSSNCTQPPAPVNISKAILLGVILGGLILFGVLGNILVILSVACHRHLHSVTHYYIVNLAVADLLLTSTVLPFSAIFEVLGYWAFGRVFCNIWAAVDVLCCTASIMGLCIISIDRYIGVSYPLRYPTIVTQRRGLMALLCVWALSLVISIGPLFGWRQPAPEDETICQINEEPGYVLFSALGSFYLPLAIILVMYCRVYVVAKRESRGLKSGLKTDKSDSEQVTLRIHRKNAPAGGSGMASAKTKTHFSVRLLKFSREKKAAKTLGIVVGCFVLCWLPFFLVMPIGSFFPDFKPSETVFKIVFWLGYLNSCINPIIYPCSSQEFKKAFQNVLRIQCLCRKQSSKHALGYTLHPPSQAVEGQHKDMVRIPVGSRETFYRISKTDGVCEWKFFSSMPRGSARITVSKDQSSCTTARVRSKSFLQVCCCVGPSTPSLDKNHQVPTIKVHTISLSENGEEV

Dopamine2 = Dopamine2 (Homo sapiens, UniProt P14416); assay: NIMH-PDSP binding assay, Dopamine2
5-HT1AR [3] = conditions: 5-HT1AR-rich regions such as hippocampus, amygdala, cortex and cingulate regions; cited from earlier work
5HT7 = 5HT7 (Homo sapiens, UniProt P34969); assay: NIMH-PDSP binding assay, 5HT7
5HT7, sequence (P34969 whole entry, species assumed): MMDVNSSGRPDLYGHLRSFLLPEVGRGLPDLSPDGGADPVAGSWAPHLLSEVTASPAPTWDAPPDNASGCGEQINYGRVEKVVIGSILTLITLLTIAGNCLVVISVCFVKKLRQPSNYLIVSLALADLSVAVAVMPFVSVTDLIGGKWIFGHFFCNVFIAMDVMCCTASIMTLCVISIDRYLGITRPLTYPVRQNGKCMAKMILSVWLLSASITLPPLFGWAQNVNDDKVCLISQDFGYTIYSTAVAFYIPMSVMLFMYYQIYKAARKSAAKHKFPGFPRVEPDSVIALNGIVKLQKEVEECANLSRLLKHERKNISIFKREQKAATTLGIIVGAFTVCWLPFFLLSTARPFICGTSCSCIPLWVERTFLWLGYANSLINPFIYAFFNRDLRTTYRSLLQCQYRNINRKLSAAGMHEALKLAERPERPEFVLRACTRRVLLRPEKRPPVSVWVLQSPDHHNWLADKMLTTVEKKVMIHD

Dopamine3, sequence (P35462 whole entry): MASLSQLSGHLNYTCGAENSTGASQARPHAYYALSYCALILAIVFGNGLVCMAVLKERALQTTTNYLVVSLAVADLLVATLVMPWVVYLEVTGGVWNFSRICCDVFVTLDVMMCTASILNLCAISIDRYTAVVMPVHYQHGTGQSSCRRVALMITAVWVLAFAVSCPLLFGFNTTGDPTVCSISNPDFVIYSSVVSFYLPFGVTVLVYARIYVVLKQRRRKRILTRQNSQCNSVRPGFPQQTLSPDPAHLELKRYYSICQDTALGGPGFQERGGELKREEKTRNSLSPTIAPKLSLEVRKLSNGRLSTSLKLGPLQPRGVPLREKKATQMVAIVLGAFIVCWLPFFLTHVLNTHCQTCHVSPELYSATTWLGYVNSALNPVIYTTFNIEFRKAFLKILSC
Dopamine2, sequence (P14416 whole entry): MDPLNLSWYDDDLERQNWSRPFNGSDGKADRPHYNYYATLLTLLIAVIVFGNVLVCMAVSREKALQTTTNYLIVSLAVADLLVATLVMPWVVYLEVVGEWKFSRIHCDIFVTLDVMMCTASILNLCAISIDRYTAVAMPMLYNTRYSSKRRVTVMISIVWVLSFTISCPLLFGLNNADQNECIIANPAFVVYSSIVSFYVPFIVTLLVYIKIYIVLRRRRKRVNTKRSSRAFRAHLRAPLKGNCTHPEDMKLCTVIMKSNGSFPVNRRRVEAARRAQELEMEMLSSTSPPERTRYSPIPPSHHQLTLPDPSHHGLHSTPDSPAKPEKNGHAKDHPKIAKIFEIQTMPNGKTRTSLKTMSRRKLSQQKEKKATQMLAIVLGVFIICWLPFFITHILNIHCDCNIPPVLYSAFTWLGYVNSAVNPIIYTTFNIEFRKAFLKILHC

For `Cn1c(=O)cnn(CCCCN2CCN(c3ccccc3OCC[18F])CC2)c1=O` [[^18F]FECUMI-101, [18F]2-(4-(4-(2-(2-fluoroethoxy)phenyl)piperazin-1-yl)butyl)-4-methyl-1,2,4-triazine-3,5(2H,4H)-dione], the “Stability of radioproduct in formulation, no significant de[18F]fluorination” value (Stability of formulation) was “up to 4 h”, the logPo/w [1] was 1.2 and the BBB penetration (5-HT1AR [2]; anesthetized baboon, 111 ± 18 MBq i.v.) was “penetrates the BBB”. The “in vivo radio[18F]defluorination (skull image)” value (5-HT1AR [2]; baboon PET) was “No skull image”.

In the case of `COc1ccccc1N1CCN(CCCCn2ncc(=O)n(C)c2=O)CC1` [CUMI-101], the “Ki Dopamine3” value (Dopamine3) is reported as “did not show any significant binding”, the Ki (BZP Rat Brain Site) is reported as greater than 10 µM and the “less affinity for α1A AR in comparison to 5-HT1AR” value (Adrenergic α1A) is reported as 45 fold. The “Ki Dopamine2” value (Dopamine2) was “did not show any significant binding”.

In the case of `Cn1c(=O)cnn(CCCCN2CCN(c3ccccc3O[11CH3])CC2)c1=O` [[^11C]CUMI-101], the “lower BPF in comparison with [11C]WAY-100635 scans” value (5-HT1AR [3]) is listed as ~ 50%.

In the case of `Cn1c(=O)cnn(CCCCN2CCN(c3ccccc3OCCF)CC2)c1=O` [FECUMI-101, 2-(4-(4-(2-(2-fluoroethoxy)phenyl)piperazin-1-yl)butyl)-4-methyl-1,2,4-triazine-3,5(2H,4H)-dione], the “selectivity to 5-HT1A over 5-HT7” value (5HT7) is reported as 172 fold.
